Reference: ChEMBL document CHEMBL1134232, “Phenylcyclohexene and phenylcyclohexadiene substituted compounds having retinoid antagonist activity” (Bioorg Med Chem Lett, 2001)

What was measured:
[1] = target: T1, Retinoic acid receptor alpha (Homo sapiens, UniProt P10276); assay: Binding affinity towards retinoic acid receptor alpha was determined using [3H]ATRA (5 nM) as radioligand
T1 sequence (P10276 whole entry): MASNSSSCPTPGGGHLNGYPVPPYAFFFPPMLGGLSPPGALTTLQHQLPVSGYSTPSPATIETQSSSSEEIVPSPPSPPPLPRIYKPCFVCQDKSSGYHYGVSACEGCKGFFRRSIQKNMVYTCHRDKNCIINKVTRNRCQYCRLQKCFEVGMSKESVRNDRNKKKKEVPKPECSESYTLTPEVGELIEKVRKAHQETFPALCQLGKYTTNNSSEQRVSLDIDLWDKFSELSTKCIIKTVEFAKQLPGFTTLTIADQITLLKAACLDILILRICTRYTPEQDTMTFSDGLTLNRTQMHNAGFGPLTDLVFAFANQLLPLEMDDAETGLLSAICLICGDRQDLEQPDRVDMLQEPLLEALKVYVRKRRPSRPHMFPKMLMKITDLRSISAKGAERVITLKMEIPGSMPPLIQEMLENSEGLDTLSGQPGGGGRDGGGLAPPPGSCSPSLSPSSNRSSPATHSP

[2] = target: T2, Retinoic acid receptor alpha (Homo sapiens) (UniProt P10276); assay: Efficacy of TTNPB (10 nM) function at retinoic acid receptor alpha, antagonized at highest dose tested (10⁴ nM)
T2 sequence (whole entry): T1 sequence (P10276 whole entry)
In short: (§1)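 In the RAR transactivation assay with 10 nM TTNPB, efficacy is the percent of TTNPB transcriptional activity antagonized at the highest dose tested (10⁴ nM). Each receptor subtype is tested separately.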

[3] = target: T1, Retinoic acid receptor alpha; assay: Antagonist activity of TTNPB (10 nM) function at retinoic acid receptor alpha; type: functional
In short: (§2)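 Transactivation assay run separately at RARα, RARβ and RARγ. Test compound is applied at varying concentrations against 10 nM TTNPB, held constant. Inhibition of TTNPB-driven transcriptional activation is measured, and IC50 is calculated as the half-maximal inhibition concentration.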

[4] = target: T3, Retinoic acid receptor gamma (Homo sapiens, UniProt P13631); assay: Antagonist activity of TTNPB (10 nM) function at retinoic acid receptor gamma; type: functional; in short: as §2
T3 sequence (P13631 whole entry): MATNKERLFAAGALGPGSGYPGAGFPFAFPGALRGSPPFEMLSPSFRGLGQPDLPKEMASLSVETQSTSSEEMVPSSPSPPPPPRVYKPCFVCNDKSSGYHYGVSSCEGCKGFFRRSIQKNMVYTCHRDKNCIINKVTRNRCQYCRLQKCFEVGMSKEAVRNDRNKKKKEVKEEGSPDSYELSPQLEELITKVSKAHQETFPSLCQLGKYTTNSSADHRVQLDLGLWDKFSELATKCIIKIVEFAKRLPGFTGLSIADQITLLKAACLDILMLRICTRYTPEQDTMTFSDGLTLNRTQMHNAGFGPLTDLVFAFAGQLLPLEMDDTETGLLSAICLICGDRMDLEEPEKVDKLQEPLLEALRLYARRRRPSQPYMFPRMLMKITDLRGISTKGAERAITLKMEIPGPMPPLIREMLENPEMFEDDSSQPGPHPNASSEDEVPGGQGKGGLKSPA

[5] = target: T4, Retinoic acid receptor beta (Homo sapiens) (UniProt P10826); assay: Efficacy of TTNPB (10 nM) function at retinoic acid receptor beta (10 uM); in short: as §1
T4 sequence (whole entry): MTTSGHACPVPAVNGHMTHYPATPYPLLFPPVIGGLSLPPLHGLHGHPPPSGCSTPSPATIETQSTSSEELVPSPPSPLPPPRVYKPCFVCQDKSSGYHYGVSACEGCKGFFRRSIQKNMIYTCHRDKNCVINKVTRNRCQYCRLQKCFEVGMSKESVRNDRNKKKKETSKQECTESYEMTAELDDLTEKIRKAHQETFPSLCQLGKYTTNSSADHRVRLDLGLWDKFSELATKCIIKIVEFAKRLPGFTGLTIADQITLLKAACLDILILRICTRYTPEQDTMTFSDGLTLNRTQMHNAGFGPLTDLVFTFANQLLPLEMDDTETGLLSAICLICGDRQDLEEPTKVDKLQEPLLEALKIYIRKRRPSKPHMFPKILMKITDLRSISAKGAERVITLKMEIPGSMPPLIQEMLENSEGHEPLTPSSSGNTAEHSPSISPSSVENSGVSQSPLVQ

[6] = target: T5, Retinoic acid receptor beta (Homo sapiens, UniProt P10826); assay: Antagonist activity of TTNPB (10 nM) function at retinoic acid receptor beta; type: functional; in short: as §2
T5 sequence (P10826 whole entry): T4 sequence (whole entry)

[7] = target: T6, Retinoic acid receptor gamma (Homo sapiens) (UniProt P13631); assay: Efficacy of TTNPB (10 nM) function at retinoic acid receptor gamma (10 uM); in short: as §1
T6 sequence (whole entry): T3 sequence (P13631 whole entry)

[8] = target: T3, Retinoic acid receptor gamma; assay: Binding affinity towards retinoic acid receptor gamma was determined using [3H]ATRA (5 nM) as radioligand
[9] = target: T5, Retinoic acid receptor beta; assay: Binding affinity towards retinoic acid receptor beta was determined using [3H]ATRA (5 nM) as radioligand
[10] = target: T5, Retinoic acid receptor beta; assay: Ability to inhibit TTNPB-induced transactivation at retinoic acid receptor beta
[11] = target: T1, Retinoic acid receptor alpha; assay: Ability to inhibit TTNPB-induced transactivation at retinoic acid receptor alpha
[12] = target: T3, Retinoic acid receptor gamma; assay: Ability to inhibit TTNPB-induced transactivation at retinoic acid receptor gamma

SMILES | Kd [1] [µM] | Efficacy [2] [%] | IC50 [3] [µM] | IC50 [4] [µM] | Efficacy [5] [%] | IC50 [6] [µM] | Efficacy [7] [%] | Kd [8] [µM] | Kd [9] [µM] | EC50 [10] [µM] | EC50 [11] [µM] | EC50 [12] [µM]
Cc1ccc(C2=CCC(C)(C)c3ccc(C#Cc4ccc(C(=O)O)cc4)cc32)cc1 | 0.017 | 91 | 0.031 | 0.003 | 97 | 0.02 | 98 | – | – | – | – | –
CCc1ccc(C2=C(/C=C/C#Cc3ccc(C(=O)O)cc3)C(C)(C)CCC2)cc1 | – | 97 | 0.22 | 0.003 | 96 | 0.04 | 95 | – | – | – | – | –
Cc1ccc(C2=CCC(C)(C)C=C2/C=C/C#Cc2ccc(C(=O)O)cc2)cc1 | 0.252 | 96 | – | – | 94 | – | 97 | 0.031 | 0.053 | – | – | –
CC1(C)CCCC(c2ccc(C(C)(C)C)cc2)=C1/C=C/C#Cc1ccc(C(=O)O)cc1 | 0.875 | 94 | – | – | 96 | – | 95 | 0.331 | 0.025 | – | – | –
CC1(C)C=C(/C=C/C#Cc2ccc(C(=O)O)cc2)C(c2ccc(C(C)(C)C)cc2)=CC1 | > 1 | – | – | – | – | – | – | > 1 | 0.087 | – | – | –
CC1=C(/C=C/C#Cc2ccc(C(=O)O)cc2)C(C)(C)CCC1 | 0.135 | – | – | – | – | – | – | 0.19 | 0.02 | 0.007 | 0.435 | –
CC1(C)CCC(C)(C)c2cc(C/C=C/c3ccc(C(=O)O)cc3)ccc21 | 0.036 | – | – | – | – | – | – | 0.026 | 0.005 | 0.008 | 0.03 | 0.004
Cc1ccc(C2=C(/C=C/C#Cc3ccc(C(=O)O)cc3)C(C)(C)CCC2)cc1 | – | 93 | 0.21 | 0.005 | 92 | 0.022 | 96 | – | – | – | – | –
